≈ marks a conversion by molar mass, not a printed value. Calls of active or inactive are those of the source. No cut-off for these calls is given here.
Assays:
[1] = tested on: Ribosome; test: Induction of ribosome to readthrough in-frame UGA codon of renilla/firefly CFTR W1282X nonsense mutant gene transfected in HEK293 cells assessed as reduction in overall translation at 1 to 2 mM after 6 hrs dual-luciferase reporter gene assay; type: subcellular; conditions: Homo sapiens
[2] = tested on: Ribosome; test: Induction of ribosome to readthrough in-frame UGA codon associated with renilla/firefly dystrophin R3381X nonsense mutant gene transfected in rabbit reticulocyte assessed as reduction in overall translation at 5 to 20 uM […] dual-luciferase reporter gene assay; type: subcellular; conditions: Oryctolagus cuniculus
[3] = target: Bacterial 70S ribosome; test: Inhibition of ribosomal activity in Escherichia coli strain B assessed as inhibition of translation after 60 mins by coupled transcription/translation assay; type: subcellular
Method in brief: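 E. coli S30 extract for circular DNA, with pBESTluc plasmid as template. Reactions containing varying aminoglycoside concentrations incubated at 37 °C for 60 min, chilled on ice 5 min, then diluted in tris-phosphate buffer (25 mM, pH 7.8) with DTT, chelator, glycerol, Triton X-100 and BSA. Luciferase luminescence read immediately after reagent addition. IC50 fitted from at least two independent experiments.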

[4] = Inhibition of ribosomal activity in Spodoptera frugiperda Sf21 cells assessed as inhibition of translation after 60 mins by fluorescence assay; type: subcellular, Ribosome
[5] = Ratio of compound LC50 to geneticin LC50 for HEK293 cells; type: ADME, cell-based; conditions: human
Method in brief: (§1)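 HEK-293 cells seeded 5000/well overnight in DMEM with 10% FBS, 1% pen/strep, 1% glutamine; medium replaced without antibiotics, aminoglycosides added at varying concentrations for 48 h; OD read on plate reader. Viability as living cells treated versus untreated; LC50 from concentration–response fits of at least two independent experiments; ratios relative to reference drug LC50.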

[6] = tested on: Ribosome; test: Induction of ribosome to readthrough in-frame UGA codon of renilla/firefly CFTR W1282X nonsense mutant gene transfected in rabbit reticulocyte assessed as reduction in overall translation at 5 to 20 uM […] dual-luciferase reporter gene assay; type: subcellular; conditions: Oryctolagus cuniculus
[7] = tested on: HEK293; test: Ratio of geneticin to compound activity for induction of ribosome to readthrough in-frame UGA codon of renilla/firefly CFTR W1282X nonsense mutant gene transfected in HEK293 cells at 0.1 to 0.7 mM after 6 hrs dual-luciferase reporter gene assay; type: subcellular; conditions: Homo sapiens
[8] = tested on: Ribosome; test: Induction of ribosome to readthrough in-frame UAG codon of renilla/firefly IDUA Q70X nonsense mutant gene transfected in HEK293 cells assessed as reduction in overall translation at 1 to 2 mM after 6 hrs dual-luciferase reporter gene assay; type: subcellular; conditions: Homo sapiens
[9] = tested on: Ribosome; test: Induction of ribosome to readthrough in-frame UGA codon of renilla/firefly CFTR G542X nonsense mutant gene transfected in rabbit reticulocyte assessed as reduction in overall translation at 5 to 20 uM […] dual-luciferase reporter gene assay; type: subcellular; conditions: Oryctolagus cuniculus
[10] = tested on: Escherichia coli; test: Antibacterial activity against Escherichia coli R477-100 by double-microdilution method; type: functional
Method in brief: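 MIC by two-fold broth microdilution following NCCLS guidance; tested compound started at 384 µg/mL. Each run done in triplicate, with consistent results across three separate experiments.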

[11] = tested on: Ribosome; test: Induction of ribosome to readthrough in-frame UGA codon of renilla/firefly PCDH15 R3X nonsense mutant gene transfected in rabbit reticulocyte assessed as reduction in overall translation at 5 to 20 uM […] dual-luciferase reporter gene assay; type: subcellular; conditions: Oryctolagus cuniculus
[12] = tested on: Ribosome; test: Induction of ribosome to readthrough in-frame UAG codon of renilla/firefly IDUA Q70X nonsense mutant gene transfected in rabbit reticulocyte assessed as reduction in overall translation at 5 to 20 uM […] dual-luciferase reporter gene assay; type: subcellular; conditions: Oryctolagus cuniculus
[13] = (§2) Cytotoxicity against HEK293 cells after 48 hrs by XTT assay; type: cell-based; conditions: human, HEK293 cells; read-out: LC50
Method in brief: (§3)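 HEK-293 cells seeded overnight at 5000 cells/well in DMEM with 10% FBS, 1% pen/strep and 1% glutamine. Medium then replaced with antibiotic-free medium, aminoglycoside added at a range of concentrations, and cells incubated 48 h. Read-out by O.D. on a plate reader. Viability is the ratio of living cells treated vs untreated. LC50 fitted from concentration–response curves of at least two independent experiments. Concentrations are given as free amine.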

[14] = tested on: Ribosome; test: Induction of ribosome to readthrough in-frame UGA codon of renilla/firefly PCDH15 R245X nonsense mutant gene transfected in rabbit reticulocyte assessed as reduction in overall translation at 5 to 20 uM […] dual-luciferase reporter gene assay; type: subcellular; conditions: Oryctolagus cuniculus
[15] = tested on: HEK293; test: Ratio of compound LC50 to gentamicin LC50 for HEK293 cells; type: ADME, cell-based; conditions: human; method in brief: as §1
[16] = tested on: Bacillus subtilis; test: Antibacterial activity against Bacillus subtilis ATCC 6633 by double-microdilution method; type: functional
Method in brief: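 MIC determined by double-microdilution per NCCLS against Gram-positive B. subtilis ATCC-6633, starting at 384 µg/mL of compound. Run in triplicate (footnote says duplicates); analogous results in three separate experiments.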

[17] = tested on: Ribosome; test: Induction of ribosome to readthrough in-frame UGA codon of renilla/firefly PCDH15 R3X nonsense mutant gene transfected in HEK293 cells assessed as reduction in overall translation at 1 to 2 mM after 6 hrs dual-luciferase reporter gene assay; type: subcellular; conditions: Homo sapiens
[18] = Ratio of gentamicin to compound antitranslational activity against prokaryotic ribosome-mediated translation; type: subcellular
[19] = Ratio of paromomycin to compound antitranslational activity against prokaryotic ribosome-mediated translation; type: subcellular
[20] = Cytotoxicity against HDF after 72 hrs by XTT assay; type: cell-based; conditions: human
Method in brief: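 Primary human dermal fibroblasts isolated from adult skin. Handled as in the HEK-293 protocol (overnight seeding, antibiotic-free medium, range of aminoglycoside concentrations), but exposed for 72 h. Viability is the ratio of treated to untreated living cells by O.D. LC50 fitted from concentration–response curves of at least two independent experiments.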

[21] = tested on: HEK293; test: as §2; type: cell-based; conditions: human, hek293, 48 h; read-out: LC50 (the source's name); method in brief: as §3
[22] = tested on: Ribosome; test: Induction of ribosome to readthrough in-frame renilla/firefly TGA codon transfected in rabbit reticulocyte at 5 to 20 uM after 16 hrs dual-luciferase reporter gene assay; type: subcellular; conditions: Oryctolagus cuniculus
[23] = tested on: Ribosome; test: Induction of ribosome to readthrough in-frame renilla/firefly TGA codon transfected in rabbit reticulocyte at 200 to 600 uM after 16 hrs dual-luciferase reporter gene assay; type: subcellular; conditions: Oryctolagus cuniculus

C[C@H](O)[C@H]1O[C@H](O[C@H]2[C@H](O[C@@H]3O[C@H](CN)[C@@H](O)[C@H]3O)[C@@H](O)[C@H](NC(=O)[C@@H](O)CCN)C[C@@H]2N)[C@H](N)[C@@H](O)[C@@H]1O
inhibition [1]: Active | inhibition [2]: 50% | IC50 [3]: 0.98 µM | IC50 [4]: 2.8 µM | selectivity ratio [5]: 5 | inhibition [6]: 50% | Ratio [7]: 2 | inhibition [8]: Active | inhibition [9]: 50% | MIC [10]: 556 µM (≈ 317 µg/mL) | inhibition [11]: 50% | inhibition [12]: 50% | CC50 at 48 h [13]: 7000 µM | inhibition [14]: 50% | Ratio [15]: 2.8 | MIC [16]: 70 µM (≈ 39.9 µg/mL) | inhibition [17]: Active

NC[C@H]1O[C@@H](O[C@@H]2[C@@H](O)[C@H](N)C[C@H](N)[C@H]2O[C@H]2O[C@H](CO)[C@@H](O)[C@H](O)[C@H]2N)[C@H](O)[C@@H]1O
inhibition [2]: 10% | IC50 [3]: 0.46 µM | IC50 [4]: 31 µM | Ratio [18]: 10 | inhibition [6]: 10% | inhibition [9]: 10% | MIC [10]: 790 µM (≈ 359 µg/mL) | inhibition [11]: 10% | inhibition [12]: 10% | CC50 at 48 h [13]: 21400 µM | inhibition [14]: 10% | MIC [16]: 100 µM (≈ 45.4 µg/mL) | Ratio [19]: 10

GENTAMICIN [listing 1 of 2 here]
IC50 [3]: 0.028 µM | CC50 ([20]; hdf, 72 h, read-out: LC50 (the source's name)): 3800 µM | IC50 [4]: 62 µM | CC50 [21]: 2500 µM

NCC[C@H](O)C(=O)N[C@@H]1C[C@H](N)[C@@H](O[C@H]2O[C@H](CO)[C@@H](O)[C@H](O)[C@H]2N)[C@H](O)[C@H]1O
Activity [22]: Active | Activity [23]: Active

GENTAMICIN [listing 2 of 2 here]
MIC [10]: 6 µM | MIC [16]: < 0.75 µM

C[C@H](O)[C@H]1O[C@H](O[C@H]2[C@H](O)[C@@H](O)[C@H](N)C[C@@H]2N)[C@H](N)[C@@H](O)[C@@H]1O
Activity [22]: Active | Activity [23]: Active

C[C@H](O)[C@H]1O[C@H](O[C@H]2[C@H](O[C@@H]3O[C@H](CN)[C@@H](O)[C@H]3O)[C@@H](O)[C@H](N)C[C@@H]2N)[C@H](N)[C@@H](O)[C@@H]1O
inhibition [2]: 10% | IC50 [3]: 1.13 µM | inhibition [6]: 10% | inhibition [9]: 10% | inhibition [11]: 10% | inhibition [12]: 10% | CC50 at 48 h [13]: 25800 µM | inhibition [14]: 10% | MIC [16]: 42 µM (≈ 19.7 µg/mL)

CN[C@@H]1[C@@H](O)[C@@H](O[C@@H]2[C@@H](O)[C@H](O[C@H]3O[C@H]([C@@H](C)O)[C@@H](O)[C@H](O)[C@H]3N)[C@@H](N)C[C@H]2N)OC[C@]1(C)O [GENETICIN]
IC50 [3]: 0.0089 µM | CC50 at 72 h ([20]; HDF cells, read-out: LC50): 2000 µM | MIC [10]: 9 µM (≈ 4.47 µg/mL) | CC50 at 48 h [13]: 1300 µM | MIC [16]: < 1.25 µM

C[C@H](O)[C@H]1O[C@H](O[C@H]2[C@H](O)[C@@H](O)[C@H](NC(=O)[C@@H](O)CCN)C[C@@H]2N)[C@H](N)[C@@H](O)[C@@H]1O
Activity [22]: Active

N[C@H]1[C@@H](O[C@H]2[C@H](O)[C@@H](O)[C@H](N)C[C@@H]2N)O[C@H](CO)[C@@H](O)[C@@H]1O
Activity [22]: Active | Activity [23]: Active

NCC[C@H](O)C(=O)N[C@@H]1C[C@H](N)[C@@H](O[C@H]2O[C@H](CO)[C@@H](O)[C@H](O)[C@H]2N)[C@H](O[C@@H]2O[C@H](CN)[C@@H](O)[C@H]2O)[C@H]1O
inhibition [1]: Active | inhibition [2]: 10% | IC50 [3]: 0.16 µM | IC50 [4]: 24 µM | Ratio [18]: 10 | inhibition [6]: 10% | inhibition [8]: Active | inhibition [9]: 10% | MIC [10]: 588 µM (≈ 327 µg/mL) | inhibition [11]: 10% | inhibition [12]: 10% | CC50 at 48 h [13]: 6100 µM | inhibition [14]: 10% | MIC [16]: 70 µM (≈ 38.9 µg/mL) | Ratio [19]: 10 | inhibition [17]: Active
